Experimental data as given in ChEMBL document CHEMBL4732182, “Design, synthesis and biological evaluation of 2-substituted-6-[(4-substituted-1-piperidyl)methyl]-1H-benzimidazoles as inhibitors of ebola virus infection” (Eur J Med Chem, 2021).
Calls of active or inactive are those of the source. The calls are words filed in the database; no cut-off is given here.

Tested on: Ebolavirus
Assay: Antiviral activity against Ebola virus infected in human HuH7 cells assessed as reduction in viral infection pretreated for 2 hrs followed by viral infection and measured after 3 days by ZsGreen fluorescence assay
Format: functional, organism-based
Conditions: Orthoebolavirus, Huh-7

SMILES	EC50 [nM]
CCOP(=O)(Cc1ccc(COc2ccccc2OC2CCN(Cc3ccc4nc(-c5ccccc5)[nH]c4c3)CC2)cc1)OCC	2950
CCOP(=O)(Cc1ccc(COc2ccccc2OC2CCN(Cc3ccc4nc(-c5cccc(C(F)(F)F)c5)[nH]c4c3)CC2)cc1)OCC	29700
CCOP(=O)(Cc1ccc(COc2ccccc2CC2CCN(Cc3ccc4nc(-c5ccccc5)[nH]c4c3)CC2)cc1)OCC	640
CCOP(=O)(Cc1cccc(COc2ccccc2OC2CCN(Cc3ccc4nc(-c5ccc(OC(F)(F)F)cc5)[nH]c4c3)CC2)c1)OCC	1970
CCOP(=O)(Cc1ccc(COc2ccccc2OC2CCN(Cc3ccc4nc(-c5cccc(OC(F)(F)F)c5)[nH]c4c3)CC2)cc1)OCC	2950
CCOP(=O)(Cc1ccc(COc2ccccc2OC2CCN(Cc3ccc4nc(-c5ccc(OC(F)(F)F)cc5)[nH]c4c3)CC2)cc1)OCC	1190
CCOP(=O)(Cc1ccc(COc2ccccc2OC2CCN(Cc3ccc4nc(-c5ccc(C(F)(F)F)cc5)[nH]c4c3)CC2)cc1)OCC	1730
CCOP(=O)(Cc1cccc(COc2ccccc2OC2CCN(Cc3ccc4nc(-c5ccccc5)[nH]c4c3)CC2)c1)OCC	1880
CN(C)CCOc1ccc(/C(=C(\CCCl)c2ccccc2)c2ccccc2)cc1	380
CCOP(=O)(Cc1cccc(COc2ccccc2CC2CCN(Cc3ccc4nc(-c5cccc(OC(F)(F)F)c5)[nH]c4c3)CC2)c1)OCC	870
CCOP(=O)(Cc1cccc(COc2ccccc2CC2CCN(Cc3ccc4nc(-c5ccccc5)[nH]c4c3)CC2)c1)OCC	930

Tested on: not listed separately
Assay: Cytotoxicity against human Huh-7 cells assessed as reduction in cell viability incubated for 3 days by cell-titer glo assay
Format: cell-based
Conditions: time 3 day
Outline: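 Huh7 cells received compound but no virus, in parallel with the infection assay. Viability was read by CellTiter-Glo luminescence. CC50 was derived from a 4-parameter fit to semi-log concentration-response curves.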

SMILES	CC50 at 72 h [µM]
CCOP(=O)(Cc1ccc(COc2ccccc2OC2CCN(Cc3ccc4nc(-c5ccccc5)[nH]c4c3)CC2)cc1)OCC	14.7
CCOP(=O)(Cc1ccc(COc2ccccc2OC2CCN(Cc3ccc4nc(-c5cccc(C(F)(F)F)c5)[nH]c4c3)CC2)cc1)OCC	100
CCOP(=O)(Cc1ccc(COc2ccccc2CC2CCN(Cc3ccc4nc(-c5ccccc5)[nH]c4c3)CC2)cc1)OCC	13.2
CCOP(=O)(Cc1cccc(COc2ccccc2OC2CCN(Cc3ccc4nc(-c5ccc(OC(F)(F)F)cc5)[nH]c4c3)CC2)c1)OCC	4.23
CCOP(=O)(Cc1ccc(COc2ccccc2OC2CCN(Cc3ccc4nc(-c5cccc(OC(F)(F)F)c5)[nH]c4c3)CC2)cc1)OCC	14.7
CCOP(=O)(Cc1ccc(COc2ccccc2OC2CCN(Cc3ccc4nc(-c5ccc(OC(F)(F)F)cc5)[nH]c4c3)CC2)cc1)OCC	4.2
CCOP(=O)(Cc1ccc(COc2ccccc2OC2CCN(Cc3ccc4nc(-c5ccc(C(F)(F)F)cc5)[nH]c4c3)CC2)cc1)OCC	3.82
CCOP(=O)(Cc1cccc(COc2ccccc2OC2CCN(Cc3ccc4nc(-c5ccccc5)[nH]c4c3)CC2)c1)OCC	13.1
CN(C)CCOc1ccc(/C(=C(\CCCl)c2ccccc2)c2ccccc2)cc1	2.5
CCOP(=O)(Cc1cccc(COc2ccccc2CC2CCN(Cc3ccc4nc(-c5cccc(OC(F)(F)F)c5)[nH]c4c3)CC2)c1)OCC	4.45
CCOP(=O)(Cc1cccc(COc2ccccc2CC2CCN(Cc3ccc4nc(-c5ccccc5)[nH]c4c3)CC2)c1)OCC	9.17

Tested on: not listed separately
Assay: Selectivity index, ratio of CC50 for human Huh-7 cells to EC50 for Ebola virus infected in human HuH7 cells
Format: toxicity, cell-based
Conditions: read-out: Ratio CC50/EC50

SMILES	selectivity ratio
CCOP(=O)(Cc1ccc(COc2ccccc2OC2CCN(Cc3ccc4nc(-c5ccccc5)[nH]c4c3)CC2)cc1)OCC	5
CCOP(=O)(Cc1ccc(COc2ccccc2OC2CCN(Cc3ccc4nc(-c5cccc(C(F)(F)F)c5)[nH]c4c3)CC2)cc1)OCC	3
CCOP(=O)(Cc1ccc(COc2ccccc2CC2CCN(Cc3ccc4nc(-c5ccccc5)[nH]c4c3)CC2)cc1)OCC	20
CCOP(=O)(Cc1cccc(COc2ccccc2OC2CCN(Cc3ccc4nc(-c5ccc(OC(F)(F)F)cc5)[nH]c4c3)CC2)c1)OCC	2
CCOP(=O)(Cc1ccc(COc2ccccc2OC2CCN(Cc3ccc4nc(-c5cccc(OC(F)(F)F)c5)[nH]c4c3)CC2)cc1)OCC	5
CCOP(=O)(Cc1ccc(COc2ccccc2OC2CCN(Cc3ccc4nc(-c5ccc(OC(F)(F)F)cc5)[nH]c4c3)CC2)cc1)OCC	4
CCOP(=O)(Cc1ccc(COc2ccccc2OC2CCN(Cc3ccc4nc(-c5ccc(C(F)(F)F)cc5)[nH]c4c3)CC2)cc1)OCC	2
CCOP(=O)(Cc1cccc(COc2ccccc2OC2CCN(Cc3ccc4nc(-c5ccccc5)[nH]c4c3)CC2)c1)OCC	7
CN(C)CCOc1ccc(/C(=C(\CCCl)c2ccccc2)c2ccccc2)cc1	7
CCOP(=O)(Cc1cccc(COc2ccccc2CC2CCN(Cc3ccc4nc(-c5cccc(OC(F)(F)F)c5)[nH]c4c3)CC2)c1)OCC	5
CCOP(=O)(Cc1cccc(COc2ccccc2CC2CCN(Cc3ccc4nc(-c5ccccc5)[nH]c4c3)CC2)c1)OCC	10

Tested on: not listed separately
Assay: Inhibition of Ebolavirus glycoprotein transfected in human Huh-7 cells cotransfected with HIV luciferase reporter vector expressing plasmid assessed as reduction in virus entry measured after 3 days by Bright-Glo luciferase assay
Format: cell-based
Conditions: Orthoebolavirus, Huh-7, 72 h
Outline: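 Huh7 cells were preincubated with varying compound concentrations for 1 h at 37 C. HIV-based luciferase reporter particles pseudotyped with EBOV GP were then added. Firefly luciferase activity was measured by Bright-Glo 3 days later.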

SMILES	EC50 [nM]
CCOP(=O)(Cc1ccc(COc2ccccc2CC2CCN(Cc3ccc4nc(-c5ccccc5)[nH]c4c3)CC2)cc1)OCC	1350
CCOP(=O)(Cc1cccc(COc2ccccc2CC2CCN(Cc3ccc4nc(-c5ccccc5)[nH]c4c3)CC2)c1)OCC	2920

Molecular target: T1, NPC intracellular cholesterol transporter 1 (Homo sapiens) (UniProt O15118)
T1 sequence (whole entry): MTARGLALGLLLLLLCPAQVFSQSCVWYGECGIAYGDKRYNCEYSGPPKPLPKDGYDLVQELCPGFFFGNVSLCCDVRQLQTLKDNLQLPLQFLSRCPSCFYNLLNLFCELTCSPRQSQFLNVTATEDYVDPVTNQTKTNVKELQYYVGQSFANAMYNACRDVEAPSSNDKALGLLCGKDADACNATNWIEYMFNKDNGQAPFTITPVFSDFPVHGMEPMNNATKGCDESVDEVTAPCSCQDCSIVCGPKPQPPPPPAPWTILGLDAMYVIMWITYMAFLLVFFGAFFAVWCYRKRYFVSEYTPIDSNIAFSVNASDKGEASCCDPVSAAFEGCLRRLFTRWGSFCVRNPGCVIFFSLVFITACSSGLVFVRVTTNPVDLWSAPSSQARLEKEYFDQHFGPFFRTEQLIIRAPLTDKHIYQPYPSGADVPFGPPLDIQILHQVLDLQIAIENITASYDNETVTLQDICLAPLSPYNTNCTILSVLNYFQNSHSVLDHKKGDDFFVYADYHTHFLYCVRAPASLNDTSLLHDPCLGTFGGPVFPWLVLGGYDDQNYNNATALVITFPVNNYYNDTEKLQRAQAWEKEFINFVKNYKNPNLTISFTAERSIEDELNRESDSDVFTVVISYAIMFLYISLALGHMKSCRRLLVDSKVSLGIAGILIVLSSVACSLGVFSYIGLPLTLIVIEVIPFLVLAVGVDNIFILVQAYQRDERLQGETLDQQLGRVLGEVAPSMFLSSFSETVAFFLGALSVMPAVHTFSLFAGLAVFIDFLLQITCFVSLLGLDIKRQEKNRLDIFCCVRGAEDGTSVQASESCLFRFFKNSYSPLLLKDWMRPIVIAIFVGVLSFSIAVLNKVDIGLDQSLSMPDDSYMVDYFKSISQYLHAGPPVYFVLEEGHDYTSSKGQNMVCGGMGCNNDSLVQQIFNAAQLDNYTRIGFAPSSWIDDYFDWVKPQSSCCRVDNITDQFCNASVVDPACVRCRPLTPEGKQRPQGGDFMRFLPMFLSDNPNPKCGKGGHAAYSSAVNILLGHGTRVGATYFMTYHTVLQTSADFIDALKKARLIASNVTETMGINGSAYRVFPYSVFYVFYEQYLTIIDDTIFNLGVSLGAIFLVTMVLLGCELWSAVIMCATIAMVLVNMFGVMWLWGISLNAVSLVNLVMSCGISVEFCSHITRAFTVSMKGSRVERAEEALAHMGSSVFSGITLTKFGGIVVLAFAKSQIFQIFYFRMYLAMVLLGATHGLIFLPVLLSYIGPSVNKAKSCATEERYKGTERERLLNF
Assay: Inhibition of NPC1 in human HeLa cells assessed as increase in cholesterol accumulation in subcellular localization at 1 uM incubated for 24 hrs by filipin-staining based immunofluorescence assay
Format: cell-based
Conditions: not given
Outline: (§1)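 HeLa cells were exposed to compound for 24 h; DMSO vehicle was 0.1% (v/v) final. They were then stained with 0.5 mg/mL filipin in PBS plus 10% FCS for 2 h at RT and imaged on a high-content imager.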

SMILES	inhibition
CCOP(=O)(Cc1ccc(COc2ccccc2CC2CCN(Cc3ccc4nc(-c5ccccc5)[nH]c4c3)CC2)cc1)OCC	Active
CCOP(=O)(Cc1cccc(COc2ccccc2CC2CCN(Cc3ccc4nc(-c5ccccc5)[nH]c4c3)CC2)c1)OCC	Active

Molecular target: T1, NPC intracellular cholesterol transporter 1 (Homo sapiens)
Assay: Inhibition of NPC1 in human HeLa cells assessed as increase in cholesterol accumulation in subcellular localization at 5 uM incubated for 24 hrs by filipin-staining based immunofluorescence assay
Format: cell-based
Conditions: not given
Outline: as §1

SMILES	inhibition
CCN(CC)CCO[C@H]1CC[C@@]2(C)C(=CC[C@@H]3[C@@H]2CC[C@]2(C)C(=O)CC[C@@H]32)C1	Active
